Tests used:
Aurora kinase A = target: T1, Aurora kinase A (Homo sapiens, UniProt O14965); experiment: Inhibition of Aurora2
T1 sequence (O14965 whole entry): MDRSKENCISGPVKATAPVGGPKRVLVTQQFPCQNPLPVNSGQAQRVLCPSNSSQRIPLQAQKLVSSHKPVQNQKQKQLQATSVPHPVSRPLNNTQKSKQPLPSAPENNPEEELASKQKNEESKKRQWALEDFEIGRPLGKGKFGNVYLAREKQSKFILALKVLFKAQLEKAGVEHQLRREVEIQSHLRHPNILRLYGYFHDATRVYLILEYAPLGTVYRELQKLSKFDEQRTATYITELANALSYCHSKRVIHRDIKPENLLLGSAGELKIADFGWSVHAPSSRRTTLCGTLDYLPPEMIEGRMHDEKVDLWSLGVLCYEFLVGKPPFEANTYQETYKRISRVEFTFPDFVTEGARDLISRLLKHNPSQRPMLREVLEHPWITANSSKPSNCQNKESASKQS

[1] = target: Tyrosine-protein kinase Lck (Homo sapiens, UniProt P06239); experiment: Inhibition of LCK
[2] = Inhibition of P38 kinase
[3] = target: Ribosomal protein S6 kinase beta-1 (Homo sapiens, UniProt P23443); experiment: Inhibition of P70S6
[4] = target: Serine/threonine-protein kinase pim-2 (Homo sapiens, UniProt Q9P1W9); experiment: Inhibition of PIM2 kinase
[5] = Inhibition of IGFR
[6] = Bioavailability in iv dosed rat; type: ADME, organism-based; conditions: in vivo
[7] = target: T2, Tyrosine-protein kinase JAK3 (Homo sapiens, UniProt P52333); experiment: Inhibition of JAK3
T2 sequence (P52333 whole entry): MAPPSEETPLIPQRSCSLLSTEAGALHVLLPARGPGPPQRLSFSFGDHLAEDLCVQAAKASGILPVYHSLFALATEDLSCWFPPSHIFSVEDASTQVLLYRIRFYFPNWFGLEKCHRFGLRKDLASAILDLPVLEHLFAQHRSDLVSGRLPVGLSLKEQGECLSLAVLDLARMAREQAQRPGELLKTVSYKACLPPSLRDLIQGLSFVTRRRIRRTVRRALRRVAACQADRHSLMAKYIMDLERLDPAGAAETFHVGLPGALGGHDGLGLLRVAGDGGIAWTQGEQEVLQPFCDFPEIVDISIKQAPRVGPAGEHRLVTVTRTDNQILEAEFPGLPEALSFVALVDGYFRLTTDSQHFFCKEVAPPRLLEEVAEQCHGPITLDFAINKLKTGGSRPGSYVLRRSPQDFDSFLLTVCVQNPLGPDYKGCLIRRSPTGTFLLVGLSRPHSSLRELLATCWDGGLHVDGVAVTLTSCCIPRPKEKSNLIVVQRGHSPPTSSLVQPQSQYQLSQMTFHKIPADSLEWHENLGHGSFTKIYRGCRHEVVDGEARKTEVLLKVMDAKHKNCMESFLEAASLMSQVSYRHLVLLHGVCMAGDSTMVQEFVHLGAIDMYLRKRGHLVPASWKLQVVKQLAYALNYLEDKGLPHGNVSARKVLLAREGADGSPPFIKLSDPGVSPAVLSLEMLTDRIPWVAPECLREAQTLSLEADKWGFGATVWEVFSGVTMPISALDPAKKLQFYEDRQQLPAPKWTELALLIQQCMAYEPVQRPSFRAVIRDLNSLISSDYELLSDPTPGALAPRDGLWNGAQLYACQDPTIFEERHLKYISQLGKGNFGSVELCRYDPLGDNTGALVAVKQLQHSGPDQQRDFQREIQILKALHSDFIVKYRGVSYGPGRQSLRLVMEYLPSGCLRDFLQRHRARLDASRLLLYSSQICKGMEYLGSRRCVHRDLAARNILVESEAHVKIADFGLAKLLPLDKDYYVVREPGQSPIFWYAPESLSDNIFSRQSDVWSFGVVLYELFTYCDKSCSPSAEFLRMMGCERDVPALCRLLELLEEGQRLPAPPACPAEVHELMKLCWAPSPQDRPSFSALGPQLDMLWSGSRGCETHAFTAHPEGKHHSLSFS

[8] = target: Tyrosine-protein kinase ZAP-70 (Homo sapiens, UniProt P43403); experiment: Inhibition of ZAP70
[9] = target: Tyrosine-protein kinase BTK (Homo sapiens, UniProt Q06187); experiment: Inhibition of BTK
[10] = target: RAC-alpha serine/threonine-protein kinase (Homo sapiens, UniProt P31749); experiment: Inhibition of PKBalpha
[11] = target: Mitogen-activated protein kinase 3 (Homo sapiens, UniProt P27361); experiment: Inhibition of ERK1
[12] = target: Vascular endothelial growth factor receptor 2 (Homo sapiens, UniProt P35968); experiment: Inhibition of phosphorylated KDR by HTRF assay
Procedure, shortened: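 HTRF assay against KDR kinase with 10-point serial dilution. ATP at two-thirds of the experimentally determined Km (Eadie-Hofstee and Lineweaver-Burke). Ki derived from the IC50.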

[13] = Inhibition of FGFRK
[14] = target: cAMP-dependent protein kinase catalytic subunit alpha (Homo sapiens, UniProt P17612); experiment: Inhibition of PKAalpha
[15] = target: Vascular endothelial growth factor receptor 3 (Homo sapiens, UniProt P35916); experiment: Inhibition of Flt4 kinase
[16] = target: Macrophage colony-stimulating factor 1 receptor (Homo sapiens, UniProt P07333); experiment: Inhibition of cFMS kinase
[17] = target: Mitogen-activated protein kinase 9 (Homo sapiens, UniProt P45984); experiment: Inhibition of JNK2
[18] = target: Serine/threonine-protein kinase pim-1 (Homo sapiens, UniProt P11309); experiment: Inhibition of PIM1 kinase
Mus musculus = experiment: Inhibition of human recombinant HGF-induced cMet phosphorylation in po or ip dosed BALB/c mouse liver after 2 hrs
[19] = target: Cyclin-dependent kinase 5 (Homo sapiens, UniProt Q00535); experiment: Inhibition of CDK5
[20] = target: Vascular endothelial growth factor receptor 1 (Homo sapiens, UniProt P17948); experiment: Inhibition of Flt1 kinase
[21] = target: Tyrosine-protein kinase JAK2 (Homo sapiens, UniProt O60674); experiment: Inhibition of JAK2
[22] = Volume of distribution in iv dosed rat; type: ADME, organism-based; conditions: in vivo
[23] = target: Ribosomal protein S6 kinase alpha-5 (Homo sapiens, UniProt O75582); experiment: Inhibition of MSK1
[24] = Half life in iv dosed rat; type: ADME, organism-based; conditions: in vivo
[25] = target: Hepatocyte growth factor receptor (Homo sapiens, UniProt P08581); experiment: Inhibition of cMet by HTRF assay
Angiopoietin-1 receptor = Angiopoietin-1 receptor (Homo sapiens, UniProt Q02763); experiment: Inhibition of Tie2 kinase
[26] = Clearance in iv dosed rat; type: ADME, organism-based; conditions: in vivo
[27] = target: Macrophage-stimulating protein receptor (Homo sapiens, UniProt Q04912); experiment: Inhibition of phosphorylated RON
[28] = target: Fibroblast growth factor receptor 2 (Homo sapiens, UniProt P21802); experiment: Inhibition of FGFRK2
[29] = Selectivity of cMet over KDR
[30] = Selectivity of cMet over RON
A-431 = experiment: Cytotoxicity against human A431 cells; type: functional, cell-based
[31] = Selectivity of cMet over Aurora2
[32] = Selectivity of cMet over PKAalpha
[33] = Selectivity of cMet over Flt1
[34] = Selectivity of cMet over MSK1
[35] = Selectivity of cMet over FGFRK
[36] = Selectivity of cMet over FGFRK2
[37] = Selectivity of cMet over JNK2
[38] = Selectivity of cMet over JAK2
[39] = Selectivity of cMet over cFMS kinase
[40] = Selectivity of cMet over PKBalpha
[41] = Selectivity of cMet over P38
[42] = Selectivity of cMet over ERK1
[43] = target: Hepatocyte growth factor receptor c-Met (Mus musculus) (UniProt P16056); experiment: Inhibition of human recombinant HGF-mediated cMet phosphorylation in mouse CT26 cells
[44] = Selectivity of cMet over BTK
[45] = Selectivity of cMet over P70S6
[46] = Selectivity of cMet over Tie2 kinase
[47] = Selectivity of cMet over LCK
[48] = Selectivity of cMet over Flt2
[49] = Selectivity of cMet over EGFR
[50] = Selectivity of cMet over CDK5
[51] = Selectivity of cMet over JAK3
[52] = Selectivity of cMet over PIM1
[53] = Selectivity of cMet over ZAP70
[54] = Selectivity of cMet over PIM2

COc1cc2c(Oc3ccc(-c4cnc(Cc5ccccc5)n(C)c4=O)cc3F)ccnc2cc1OCCCN1CCOCC1
IC50 (Aurora kinase A): 116 nM | IC50 [1]: 8 nM | IC50 [2]: > 25000 nM | IC50 [3]: 10000 nM | IC50 [4]: > 25000 nM | Ki [5]: 1450 nM | bioavailability [6]: 100% | IC50 [7]: > 8300 nM | IC50 [8]: > 5400 nM | IC50 [9]: 19 nM | IC50 [10]: > 100000 nM | IC50 [11]: > 100000 nM | Ki [12]: 422 nM | IC50 [13]: > 1000 nM | IC50 [14]: > 100000 nM | IC50 [15]: 120 nM | IC50 [16]: 37 nM | IC50 [17]: > 100000 nM | IC50 [18]: > 30000 nM | ED90 (Mus musculus): 100 mg/kg | IC50 [19]: > 100000 nM | IC50 [20]: > 1000 nM | IC50 [21]: > 25000 nM | Vd [22]: 3.4 L/kg | IC50 [23]: > 100000 nM | half-life [24]: 2.4 h | Ki [25]: 8.9 nM | IC50 (Angiopoietin-1 receptor): 285 nM | clearance [26]: 9.33 mL/min/kg | Ki [27]: 195 nM | IC50 [28]: > 1000 nM

COc1cc2nccc(Oc3ccc4cc(NC(=O)Cc5ccccc5)ccc4c3)c2cc1OC
Selectivity ratio [29]: 9 | Selectivity ratio [30]: 3 | Ki [25]: 89 nM

CCN1CCN(CCCOc2cc3nccc(Oc4ccc(-c5cnc(Cc6ccccc6)n(C)c5=O)cc4F)c3cc2OC)CC1
Ki [25]: 21 nM

COc1cc2nccc(Oc3ccc(NC(=S)NC(=O)Cc4ccccc4)cc3F)c2cc1OC
IC50 (A-431): 8.7 nM

COc1cc2nccc(Oc3ccc(-c4ccc(Cc5ccccc5)nn4)cc3F)c2cc1OC
Ki [12]: 56 nM | Ki [25]: 201 nM

COc1cc2c(Oc3ccc(-c4cnc(Nc5ccc(F)cc5)n(C)c4=O)nc3)ccnc2cc1OCCCN1CCOCC1
IC50 (Aurora kinase A): 426 nM | Selectivity ratio [31]: > 100 | IC50 [1]: 33 nM | IC50 [2]: > 100000 nM | IC50 [3]: 65000 nM | IC50 [4]: > 25000 nM | Selectivity ratio [32]: > 100 | Selectivity ratio [33]: > 100 | Selectivity ratio [34]: > 100 | Ki [5]: 51 nM | bioavailability [6]: 48% | Selectivity ratio [35]: > 100 | Selectivity ratio [36]: > 100 | Selectivity ratio [37]: > 100 | IC50 [7]: > 25000 nM | Selectivity ratio [38]: > 100 | Selectivity ratio [39]: < 10 | Selectivity ratio [40]: > 100 | Selectivity ratio [41]: > 100 | Selectivity ratio [42]: > 100 | IC50 [9]: 126 nM | IC50 [10]: > 100000 nM | IC50 [11]: > 100000 nM | IC50 [43]: 59 nM | Ki [12]: 83 nM | IC50 [13]: 1300 nM | IC50 [14]: > 25000 nM | Selectivity ratio [44]: < 10 | IC50 [17]: 4700 nM | IC50 [18]: 7800 nM | ED90 (Mus musculus): 30 mg/kg | IC50 [19]: > 100000 nM | Selectivity ratio [45]: > 100 | Selectivity ratio [46]: > 100 | Vd [22]: 3.4 L/kg | Selectivity ratio [47]: < 10 | Selectivity ratio [48]: > 100 | Selectivity ratio [49]: > 100 | IC50 [23]: 52000 nM | half-life [24]: 2.4 h | Selectivity ratio [50]: > 100 | Selectivity ratio [51]: > 100 | Ki [25]: 3.4 nM | Selectivity ratio [52]: > 100 | IC50 (Angiopoietin-1 receptor): 221 nM | clearance [26]: 9.33 mL/min/kg | Ki [27]: 1.3 nM | Selectivity ratio [53]: > 100 | Selectivity ratio [54]: > 100

— ChEMBL document CHEMBL1140082, “Design, synthesis, and biological evaluation of potent c-Met inhibitors” (J Med Chem, 2008)
